# Data published in ChEMBL document CHEMBL1138921, “Discovery of 3,5-bis(trifluoromethyl)benzyl L-arylglycinamide based potent CCR2 antagonists” (Bioorg Med Chem Lett, 2006).
# Target: T1, C-C chemokine receptor type 2 (Homo sapiens, UniProt P41597)
# Test: Displacement of [125I]MCP1 from human CCR2 expressed in CHO cells
# Type: cell-based
# Method in brief: (§1)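 Competition binding: CHO cells stably expressing human CCR2b (5 × 10⁴) incubated with ¹²⁵I-hMCP-1 (20–50 pM) plus varied unlabeled competitor, 60 min, room temperature, in 50 mM HEPES, 5 mM MgCl₂, 1 mM CaCl₂, pH 7.4. Ended by filtration through polyethyleneimine-soaked GF/B filters, washed with 25 mM HEPES pH 7.5/500 mM NaCl. Values given as IC₅₀ or % inhibition at 1 µM.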
IC50 [nM],Ki [nM],SMILES
1480,,CN(C)CCNC(C(=O)NCc1cc(C(F)(F)F)cc(C(F)(F)F)c1)c1ccccc1 (centres undefined)
865,,CN(C)CCN[C@@H](C(=O)NCc1cc(C(F)(F)F)cc(C(F)(F)F)c1)c1cccs1
1000,,CN(C)CCN[C@H](C(=O)NCc1cc(C(F)(F)F)cc(C(F)(F)F)c1)c1ccccc1
400,,O=C(NCc1cc(C(F)(F)F)cc(C(F)(F)F)c1)[C@@H](NCCN1CCCCCC1)c1ccccc1
756,,CC1CCN(CCN[C@H](C(=O)NCc2cc(C(F)(F)F)cc(C(F)(F)F)c2)c2ccccc2)CC1
,29,O=C(O)c1cc2cc(O)ccc2n1Cc1ccc(Cl)c(Cl)c1
175,,O=C(NCc1cc(C(F)(F)F)cc(C(F)(F)F)c1)[C@@H](NCCN1CCCCC1)c1ccc(F)cc1
342,,O=C(NCc1cc(C(F)(F)F)cc(C(F)(F)F)c1)C(NCCN1CCCCC1)c1ccccc1 (centres undefined)
822,,O=C(NCc1cc(C(F)(F)F)cc(C(F)(F)F)c1)[C@@H](NCCN1CCC(c2ccccc2)CC1)c1ccccc1
424,,CN(C)CCN[C@H](C(=O)NCc1cc(C(F)(F)F)cc(C(F)(F)F)c1)c1ccsc1
219,,O=C(NCc1cc(C(F)(F)F)cc(C(F)(F)F)c1)[C@@H](NCCN1CCCCC1)c1ccccc1
200,,Nc1ccc(C(F)(F)F)cc1C(=O)NCC(=O)NCC1CCN(Cc2ccc(Cl)cc2)CC1
838,,CC1CCCCN1CCN[C@H](C(=O)NCc1cc(C(F)(F)F)cc(C(F)(F)F)c1)c1ccccc1 (some centres undefined)
1100,,CN(C)CCNC(C(=O)NCc1cc(C(F)(F)F)cc(C(F)(F)F)c1)c1ccc(Cl)cc1 (centres undefined)
770,,CN(C)CCN[C@H](C(=O)NCc1cc(C(F)(F)F)cc(C(F)(F)F)c1)c1ccc(F)cc1
678,,CCN(CC)CCNC(C(=O)NCc1cc(C(F)(F)F)cc(C(F)(F)F)c1)c1ccccc1 (centres undefined)
575,,O=C(NCc1cc(C(F)(F)F)cc(C(F)(F)F)c1)C(NCCN1CCOCC1)c1ccccc1 (centres undefined)
592,,CN(C)CCNC(C(=O)NCc1cc(C(F)(F)F)cc(C(F)(F)F)c1)c1ccco1 (centres undefined)
521,,O=C(NCc1cc(C(F)(F)F)cc(C(F)(F)F)c1)C(NCCN1CCCC1)c1ccccc1 (centres undefined)

SMILES,IC50 [nM],Ki [nM]
Cc1ccc2c(c1)C1(CCN(CCc3coc(-c4ccc(F)cc4)n3)CC1)OC(=O)N2,32,

# Target: T1, C-C chemokine receptor type 2
# Test: Displacement of [125I]MCP1 from human CCR2 expressed in CHO cells at 1 uM
# Type: cell-based
# Method in brief: as §1
# Target sequence in this assay (P41597 whole entry, looked up): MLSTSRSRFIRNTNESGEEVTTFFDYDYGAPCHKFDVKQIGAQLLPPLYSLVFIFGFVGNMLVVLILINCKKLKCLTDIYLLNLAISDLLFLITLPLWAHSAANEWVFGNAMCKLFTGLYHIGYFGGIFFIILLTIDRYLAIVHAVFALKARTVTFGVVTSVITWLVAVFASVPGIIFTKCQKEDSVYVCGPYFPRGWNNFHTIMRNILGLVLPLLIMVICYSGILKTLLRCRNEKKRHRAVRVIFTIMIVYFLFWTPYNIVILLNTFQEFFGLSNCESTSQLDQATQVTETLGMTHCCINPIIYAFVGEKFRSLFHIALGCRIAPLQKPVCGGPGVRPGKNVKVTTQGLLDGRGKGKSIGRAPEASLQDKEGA
row,inhibition [%],SMILES
1,0,CC(C)CCNC(C(=O)NCc1cc(C(F)(F)F)cc(C(F)(F)F)c1)c1ccccc1 (centres undefined)
2,26,O=C(NCc1cc(C(F)(F)F)cc(C(F)(F)F)c1)[C@@H](NCCCN1CCCCC1)c1ccccc1
3,0,Cc1cc(C)cc(CNC(=O)[C@@H](NCCN(C)C)c2ccccc2)c1
4,6,CN(C)CCN[C@H](COCc1cc(C(F)(F)F)cc(C(F)(F)F)c1)c1ccccc1
5,0,CN(C)CCN[C@H](CNC(=O)c1cc(C(F)(F)F)cc(C(F)(F)F)c1)c1ccccc1
6,17,CN(C)CCNC(C(=O)NCc1cc(C(F)(F)F)cc(C(F)(F)F)c1)c1cccc(Br)c1 (centres undefined)
7,9,CN(C)CCN[C@H](C(=O)NCc1cc(C(F)(F)F)cc(C(F)(F)F)c1)C1CCCCC1
8,8,CN(C)CCN[C@@H](C(=O)NCc1cc(C(F)(F)F)cc(C(F)(F)F)c1)c1ccc(F)cc1
9,0,CN(C)CCN[C@H](CNS(=O)(=O)c1cc(C(F)(F)F)cc(C(F)(F)F)c1)c1ccccc1
10,47,COc1ccc([C@H](NCCN(C)C)C(=O)NCc2cc(C(F)(F)F)cc(C(F)(F)F)c2)cc1
11,1,CN(C)CCN[C@H](C(=O)NCc1ccccc1C(F)(F)F)c1ccccc1
12,28,CC(NC(=O)[C@@H](NCCN(C)C)c1ccccc1)c1cc(C(F)(F)F)cc(C(F)(F)F)c1 (some centres undefined)
13,20,CN(C)CCN[C@H](C(=O)N(C)Cc1cc(C(F)(F)F)cc(C(F)(F)F)c1)c1ccccc1
14,33,CN(C)CCNC(C(=O)NCc1cc(C(F)(F)F)cc(C(F)(F)F)c1)c1ccc(F)c(F)c1 (centres undefined)
15,0,COCCNC(C(=O)NCc1cc(C(F)(F)F)cc(C(F)(F)F)c1)c1ccccc1 (centres undefined)
16,7,CN(C)CCN[C@H](C(=O)NCc1ccc(C(F)(F)F)cc1)c1ccccc1
17,0,CN(C)CCN[C@H](CN(Cc1cc(C(F)(F)F)cc(C(F)(F)F)c1)S(C)(=O)=O)c1ccccc1
18,0,CN(C)CCN[C@H](CN(C)S(=O)(=O)c1cc(C(F)(F)F)cc(C(F)(F)F)c1)c1ccccc1
19,1,CN(C)CCN[C@@H](Cc1ccc(F)cc1)C(=O)NCc1cc(C(F)(F)F)cc(C(F)(F)F)c1
20,5,CN(C)CCN[C@H](C(=O)NCc1cccc(C(F)(F)F)c1)c1ccccc1
21,14,NCCNC(C(=O)NCc1cc(C(F)(F)F)cc(C(F)(F)F)c1)c1ccccc1 (centres undefined)
22,25,CN(C)CCNC(C(=O)NCc1cc(C(F)(F)F)cc(C(F)(F)F)c1)c1ccc(Br)cc1 (centres undefined)
23,4,CC(=O)N(Cc1cc(C(F)(F)F)cc(C(F)(F)F)c1)C[C@@H](NCCN(C)C)c1ccccc1
24,0,CN(C)CCNCC(=O)NCc1cc(C(F)(F)F)cc(C(F)(F)F)c1

# Test system: Monocyte
# Test: Inhibition of MCP1-induced chemotaxis of human monocytes
# Type: functional, cell-based
# Method in brief: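 Human monocytes loaded with Calcein-AM in Hanks' buffer with 0.01% BSA, 37 °C, 30 min, then washed and resuspended in phenol red-free RPMI 1640 with 0.01% BSA. Migration toward MCP-1 measured in disposable 96-well chemotaxis plates (5.7 mm diameter wells), 1.5 × 10⁵ cells/well.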
IC50 [nM],SMILES,Kb [nM]
60,O=C(NC(=O)c1ccc2nccnc2c1)Nc1cccc(-c2ccccc2)c1,
60,O=C(O)c1cc2cc(O)ccc2n1Cc1ccc(Cl)c(Cl)c1,
,O=C(/C=C/c1ccc(Cl)c(Cl)c1)NCCCCCN1CCC(c2c[nH]c3ccc(O)cc23)CC1,25

SMILES,IC50 [nM],Kb [nM]
Cc1ccc2c(c1)C1(CCN(CCc3coc(-c4ccc(F)cc4)n3)CC1)OC(=O)N2,1000,

# Target: Substance-P receptor (Homo sapiens, UniProt P25103)
# Sequence (P25103 whole entry): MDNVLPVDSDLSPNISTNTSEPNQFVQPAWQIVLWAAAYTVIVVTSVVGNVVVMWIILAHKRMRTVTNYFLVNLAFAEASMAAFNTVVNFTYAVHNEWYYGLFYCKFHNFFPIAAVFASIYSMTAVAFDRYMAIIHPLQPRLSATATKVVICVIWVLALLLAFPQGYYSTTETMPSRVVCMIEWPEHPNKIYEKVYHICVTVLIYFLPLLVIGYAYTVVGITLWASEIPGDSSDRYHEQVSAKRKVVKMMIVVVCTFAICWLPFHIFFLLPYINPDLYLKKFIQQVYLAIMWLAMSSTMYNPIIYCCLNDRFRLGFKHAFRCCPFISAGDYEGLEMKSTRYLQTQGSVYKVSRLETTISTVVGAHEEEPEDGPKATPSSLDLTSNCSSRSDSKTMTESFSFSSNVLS
# Test: Binding affinity to human NK1 receptor
row,IC50 [nM],SMILES
1,650,CN(C)CCN[C@H](C(=O)NCc1cc(C(F)(F)F)cc(C(F)(F)F)c1)c1ccc(F)cc1
